# Test results from ChEMBL document CHEMBL1136726, “Synthesis and characterization of iodine-123 labeled 2beta-carbomethoxy-3beta-(4'-((Z)-2-iodoethenyl)phenyl)nortropane. A ligand for in vivo imaging of serotonin transporters by single-photon-emission tomography” (J Med Chem, 2003).
# How the values were obtained:
# Rattus norvegicus [1] = experiment: Distribution of radioactivity in rat blood 30 min after intravenous administration of iodine labeled compound; type: ADME, organism-based; conditions: in vivo, 0.5 h
# In short: (§1)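 Male Sprague–Dawley rats (225–300 g) under ketamine received 10 µCi radioligand in 0.2 mL 10% EtOH/0.9% NaCl via tail vein, then a saline flush. Killed by cardiac excision at set times. Organs were excised, weighed and gamma-counted. % dose/g was taken against diluted injectate. Mean ± SE and range, n=4 (5 min) or 5 (30–120 min).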
# Rattus norvegicus [2] = experiment: Ratio of distribution of radioactivity in rat brain prefrontal cortex and cerebellum 5 min after intravenous administration of iodine labeled compound; type: ADME, organism-based; conditions: in vivo
# In short: (§2)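 Male Sprague–Dawley rats (225–300 g) under ketamine anaesthesia were given [123I]ZIENT (10 μCi) in 0.2 mL 10% EtOH/0.9% NaCl into the tail vein, with a saline flush. Hypothalamus, prefrontal cortex, striatum, pons and cerebellum were dissected and gamma-counted. % injected dose/g came from decay-corrected counts against the diluted injected dose, and region/cerebellum ratios were taken from these. Mean ± SE, n=4–5.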
# Rattus norvegicus [3] = experiment: Ratio of distribution of radioactivity in rat brain region striatum and cerebellum 60 min after intravenous administration of iodine labeled compound in presence of fluvoxamine blocker in study 1; type: ADME, organism-based; conditions: in vivo, 1 h
# Rattus norvegicus [4] = experiment: Distribution of radioactivity in rat thyroid 60 min after intravenous administration of iodine labeled compound; type: ADME, organism-based, Thyroid gland; conditions: in vivo, 1 h
# In short: (§3)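 Tail-vein injection of [123I]ZIENT (10 μCi in 0.2 mL 10% EtOH/0.9% NaCl, then 0.4 mL saline flush) into ketamine-anaesthetised male Sprague–Dawley rats (225–300 g). Animals were killed by cardiac excision at set times. Organs were excised, rinsed, blotted, weighed and gamma-counted. % dose/g was calculated against diluted aliquots of injectate. Mean ± SE, n=4–5.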
# Rattus norvegicus [5] = experiment: Distribution of radioactivity in rat liver 120 min after intravenous administration of iodine labeled compound; type: ADME, organism-based; conditions: in vivo, 2 h; in short: as §3
# Rattus norvegicus [6] = experiment: Distribution of radioactivity in rat thyroid 30 min after intravenous administration of iodine labeled compound; type: ADME, organism-based, Thyroid gland; conditions: in vivo, 0.5 h; in short: as §3
# Rattus norvegicus [7] = experiment: Distribution of radioactivity in rat brain region cerebellum 60 min after intravenous administration of iodine labeled compound in presence of reboxetine blocker in study 2; type: ADME, organism-based; conditions: in vivo, 1 h
# In short: (§4)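 Male Sprague–Dawley rats (250–300 g), ketamine-anesthetized. Blocker (2 mg/kg) or none was given iv 15 min before tail-vein radioligand (10 µCi in 0.2 mL 10% EtOH/saline). Rats were killed at 60 min with im pentobarbital. Brain regions were dissected, weighed and gamma-counted. % dose/g was taken from decay-corrected, background-subtracted counts versus the injected dose.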
# [8] = target: Sodium-dependent dopamine transporter (Homo sapiens, UniProt Q01959); experiment: In vitro competitive binding versus [N-methyl-3H]WIN-35428 in murine kidney cells transfected with cDNA for human dopamine transporter (DAT); type: cell-based
# Rattus norvegicus [9] = experiment: Ratio of distribution of radioactivity in rat brain region striatum and cerebellum 60 min after intravenous administration of iodine labeled compound in absence of blocker in study 1; type: ADME, organism-based; conditions: in vivo, 1 h
# Rattus norvegicus [10] = experiment: Distribution of radioactivity in rat testis 5 min after intravenous administration of iodine labeled compound; type: ADME, organism-based; conditions: in vivo; in short: as §3
# Rattus norvegicus [11] = experiment: Ratio of distribution of radioactivity in rat brain region prefrontal cortex and cerebellum 60 min after intravenous administration of iodine labeled compound in presence of reboxetine blocker in study 2; type: ADME, organism-based; conditions: in vivo, 1 h
# Rattus norvegicus [12] = experiment: Distribution of radioactivity in rat brain region prefrontal cortex 60 min after intravenous administration of iodine labeled compound in absence of blocker in study 2; type: ADME, organism-based; conditions: in vivo, 1 h; in short: as §4
# Rattus norvegicus [13] = experiment: Distribution of radioactivity in rat brain region hypothalamus 60 min after intravenous administration of iodine labeled compound in presence of RTI-113 blocker in study 1; type: ADME, organism-based; conditions: in vivo, 1 h; in short: as §4
# Rattus norvegicus [14] = experiment: Distribution of radioactivity in rat brain prefrontal cortex 60 min after intravenous administration of iodine labeled compound; type: ADME, organism-based; conditions: in vivo, 1 h
# In short: (§5)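 Male Sprague–Dawley rats (225–300 g) under ketamine received 10 µCi radioligand iv (tail vein) in 10% EtOH/saline. Hypothalamus, prefrontal cortex, striatum, pons and cerebellum were dissected, weighed and gamma-counted. % injected dose/g was taken from decay-corrected counts versus diluted dose. Mean ± SE and range, n=5 (5, 30 min) or 4 (60, 120 min).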
# Rattus norvegicus [15] = experiment: Distribution of radioactivity in rat brain prefrontal cortex 30 min after intravenous administration of iodine labeled compound; type: ADME, organism-based; conditions: in vivo, 0.5 h; in short: as §5
# Rattus norvegicus [16] = experiment: Distribution of radioactivity in rat brain striatum 30 min after intravenous administration of iodine labeled compound; type: ADME, organism-based; conditions: in vivo, 0.5 h; in short: as §2
# Rattus norvegicus [17] = experiment: Distribution of radioactivity in rat brain region striatum 60 min after intravenous administration of iodine labeled compound in presence of reboxetine blocker in study 2; type: ADME, organism-based; conditions: in vivo, 1 h
# In short: (§6)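 Male Sprague–Dawley rats (250–300 g), ketamine-anaesthetised, received [123I]ZIENT (10 μCi) in 0.2 mL 10% ethanol/0.9% NaCl via the tail vein. […] Rats were killed at 60 min with pentobarbital, brain regions dissected and gamma-counted. Values are % dose/g from decay-corrected, background-subtracted counts against the diluted injected dose.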
# Rattus norvegicus [18] = experiment: Ratio of distribution of radioactivity in rat brain region prefrontal cortex and cerebellum 60 min after intravenous administration of iodine labeled compound in absence of blocker in study 1; type: ADME, organism-based; conditions: in vivo, 1 h
# Rattus norvegicus [19] = experiment: Distribution of radioactivity in rat brain hypothalamus 30 min after intravenous administration of iodine labeled compound; type: ADME, organism-based; conditions: in vivo, 0.5 h; in short: as §5
# Rattus norvegicus [20] = experiment: Ratio of distribution of radioactivity in rat brain striatum and cerebellum 30 min after intravenous administration of iodine labeled compound; type: ADME, organism-based; conditions: in vivo, 0.5 h
# In short: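 Male Sprague–Dawley rats (225–300 g), ketamine anesthesia, injected via tail vein with [123I]ZIENT (10 μCi in 0.2 mL 10% EtOH/0.9% NaCl, 0.4 mL saline flush). Killed at 5, 30, 60 or 120 min. Striatum and cerebellum dissected, weighed, γ-counted. Decay-corrected %injected dose/g taken against diluted injectate. Ratio is striatum over cerebellum. Four or five rats per time point, mean ± standard error.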
# Rattus norvegicus [21] = experiment: Ratio of distribution of radioactivity in rat brain region striatum and cerebellum 60 min after intravenous administration of iodine labeled compound in presence of RTI-113 blocker in study 1; type: ADME, organism-based; conditions: in vivo, 1 h
# Rattus norvegicus [22] = experiment: Distribution of radioactivity in rat blood 120 min after intravenous administration of iodine labeled compound; type: ADME, organism-based; conditions: in vivo, 2 h; in short: as §1
# Rattus norvegicus [23] = experiment: Distribution of radioactivity in rat brain region striatum 60 min after intravenous administration of iodine labeled compound in presence of RTI-113 blocker in study 1; type: ADME, organism-based; conditions: in vivo, 1 h; in short: as §6
# Rattus norvegicus [24] = experiment: Distribution of radioactivity in rat brain region frontal cortex 60 min after intravenous administration of iodine labeled compound in presence of RTI-113 blocker in study 1; type: ADME, organism-based; conditions: in vivo, 1 h; in short: as §4
# Rattus norvegicus [25] = experiment: Distribution of radioactivity in rat muscle tissue 60 min after intravenous administration of iodine labeled compound; type: ADME, organism-based; conditions: in vivo, 1 h; in short: as §3
# Rattus norvegicus [26] = experiment: Distribution of radioactivity in rat brain striatum 60 min after intravenous administration of iodine labeled compound; type: ADME, organism-based; conditions: in vivo, 1 h; in short: as §2
# Rattus norvegicus [27] = experiment: Distribution of radioactivity in rat brain region frontal cortex 60 min after intravenous administration of iodine labeled compound in presence of reboxetine blocker in study 2; type: ADME, organism-based; conditions: in vivo, 1 h; in short: as §4
# Rattus norvegicus [28] = experiment: Distribution of radioactivity in rat blood 5 min after intravenous administration of iodine labeled compound; type: ADME, organism-based; conditions: in vivo; in short: as §1
# Rattus norvegicus [29] = experiment: Distribution of radioactivity in rat brain region pons 60 min after intravenous administration of iodine labeled compound in presence of fluvoxamine blocker in study 1; type: ADME, organism-based; conditions: in vivo, 1 h; in short: as §4
# Rattus norvegicus [30] = experiment: Distribution of radioactivity in rat brain region hypothalamus 60 min after intravenous administration of iodine labeled compound in presence of reboxetine blocker in study 2; type: ADME, organism-based; conditions: in vivo, 1 h; in short: as §4
# Chain of Sodium-dependent dopamine transporter (Q01959 whole entry): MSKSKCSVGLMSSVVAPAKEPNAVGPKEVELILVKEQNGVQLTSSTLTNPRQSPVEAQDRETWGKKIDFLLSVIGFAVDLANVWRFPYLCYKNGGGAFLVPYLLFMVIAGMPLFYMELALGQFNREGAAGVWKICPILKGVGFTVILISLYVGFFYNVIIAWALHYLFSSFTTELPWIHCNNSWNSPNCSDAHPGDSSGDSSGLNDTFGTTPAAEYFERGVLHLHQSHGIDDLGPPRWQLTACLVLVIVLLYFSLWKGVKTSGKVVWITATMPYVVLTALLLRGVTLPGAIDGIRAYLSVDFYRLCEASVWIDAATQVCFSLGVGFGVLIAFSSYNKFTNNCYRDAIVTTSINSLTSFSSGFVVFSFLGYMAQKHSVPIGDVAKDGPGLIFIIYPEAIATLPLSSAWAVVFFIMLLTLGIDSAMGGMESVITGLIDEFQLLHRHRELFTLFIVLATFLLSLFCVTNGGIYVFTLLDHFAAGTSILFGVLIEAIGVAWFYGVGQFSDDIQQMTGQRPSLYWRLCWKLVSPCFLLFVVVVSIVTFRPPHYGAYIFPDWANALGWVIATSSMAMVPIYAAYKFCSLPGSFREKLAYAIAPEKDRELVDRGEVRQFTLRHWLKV
smiles,measurement,setting,value
COC(=O)[C@@H]1C2CCC(C[C@@H]1c1ccc(/C=C\I)cc1)N2 (stereo not given in full),Distribution (dose/g),Rattus norvegicus [1],0.4%
same,Distribution (dose/g),Rattus norvegicus [2],1.45%
same,Distribution (dose/g),Rattus norvegicus [3],1.76%
same,Distribution (dose/g),Rattus norvegicus [4],0.8%
same,Distribution (dose/g),Rattus norvegicus [5],0.23%
same,Distribution (dose/g),Rattus norvegicus [6],0.49%
same,Distribution (dose/g),Rattus norvegicus [7],0.23%
same,Ki,[8],3.47 nM
same,Distribution (dose/g),Rattus norvegicus [9],3.17%
same,Distribution (dose/g),Rattus norvegicus [10],0.21%
same,Distribution (dose/g),Rattus norvegicus [11],3.07%
same,Distribution (dose/g),Rattus norvegicus [12],0.74%
same,Distribution (dose/g),Rattus norvegicus [13],0.8%
same,Distribution (dose/g),Rattus norvegicus [14],0.82%
same,Distribution (dose/g),Rattus norvegicus [15],0.82%
same,Distribution (dose/g),Rattus norvegicus [16],0.72%
same,Distribution (dose/g),Rattus norvegicus [17],0.66%
same,Distribution (dose/g),Rattus norvegicus [18],3.88%
same,Distribution (dose/g),Rattus norvegicus [19],0.76%
same,Distribution (dose/g),Rattus norvegicus [20],2.25%
same,Distribution (dose/g),Rattus norvegicus [21],2.56%
same,Distribution (dose/g),Rattus norvegicus [22],0.31%
same,Distribution (dose/g),Rattus norvegicus [23],0.64%
same,Distribution (dose/g),Rattus norvegicus [24],0.66%
same,Distribution (dose/g),Rattus norvegicus [25],0.2%
same,Distribution (dose/g),Rattus norvegicus [26],0.68%
same,Distribution (dose/g),Rattus norvegicus [27],0.63%
same,Distribution (dose/g),Rattus norvegicus [28],0.44%
same,Distribution (dose/g),Rattus norvegicus [29],0.25%
same,Distribution (dose/g),Rattus norvegicus [30],0.65%
